Series [1] in a line: Displacement of [3H]batrachotoxin from rat brain sodium channel site 2. Type of series: tissue-based. On the technique in general: Displacement assays read how much labelled ligand stays bound in the presence of the test substance.
Series [2] in a line: Solubility of the compound at pH 2.5 by HPLC analysis. Type of series: physicochemical. The note with it: buffer. The method, boiled down:
(§1)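 Compound (1 mg) shaken in 0.4 mL buffered solution at pH 7.4 or pH 2.5, then centrifuged; dissolved compound in the supernatant quantified by HPLC.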

Series [3] has as its target Translocator protein (Rattus norvegicus, UniProt P16257). As to the kind of experiment: Displacement of [3H]PK11195 from Sprague-Dawley rat kidney TSPO after 1 hr by liquid scintillation counting analysis.
The species entered for series [4] is Rattus norvegicus. As to the kind of experiment: Displacement of [3H]flumazenil from Sprague-Dawley rat cerebral cortex CBR at 10 uM after 1 hr by liquid scintillation counting analysis. In kind it is tissue-based.
The nature of series [5]: Metabolic stability in rat liver S9 fraction assessed as compound remaining at 1 uM after 30 mins in presence of NADPH. In kind it is ADME, subcellular. The following applies: read-out: Stability.
Series [6] is described as follows: Solubility of the compound at pH 7.4 by HPLC analysis. In kind it is physicochemical. The note with it: buffer. In short, it runs like this: as §1
The nature of series [7]: Solubility of the compound at pH 6.8. Type of series: physicochemical. The following applies: buffer. The method, boiled down: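 Solubility measured in pH 6.8 buffer containing bile acids; compound tested as free base and as HCl salt.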
For series [8], the target named is CYP2C19 (Homo sapiens, UniProt P33261). Briefly: Inhibition of CYP2C19 (unknown origin) at 1 uM. In kind it is ADME.
Series [9] has as its system Rattus norvegicus. Briefly: Anxiolytic-like activity in Sprague-Dawley rat vogel conflict model at 3 mg/kg, po after 1 hr. Further details: dose 3 mg/kg. In kind it is functional, organism-based.
Series [10] is filed under the species Rattus norvegicus. Briefly: Displacement of [3H]batrachotoxin from rat brain sodium channel site 2 at 10 uM relative to control. Type of series: tissue-based.

The source of these data is ChEMBL document CHEMBL2440065, “Identification of a novel benzoxazolone derivative as a selective, orally active 18 kDa translocator protein (TSPO) ligand” (J Med Chem, 2013).

Converted amounts (≈) assume the structure as drawn. The source made the active and inactive calls. The calls are words filed in the database; no cut-off is given here.

Sequence of Translocator protein (P16257 whole entry, looked up): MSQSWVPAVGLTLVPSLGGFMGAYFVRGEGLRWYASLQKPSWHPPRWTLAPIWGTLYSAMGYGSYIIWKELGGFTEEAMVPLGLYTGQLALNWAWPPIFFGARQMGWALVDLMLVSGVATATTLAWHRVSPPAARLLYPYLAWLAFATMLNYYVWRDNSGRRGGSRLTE
Sequence of CYP2C19 (P33261 whole entry): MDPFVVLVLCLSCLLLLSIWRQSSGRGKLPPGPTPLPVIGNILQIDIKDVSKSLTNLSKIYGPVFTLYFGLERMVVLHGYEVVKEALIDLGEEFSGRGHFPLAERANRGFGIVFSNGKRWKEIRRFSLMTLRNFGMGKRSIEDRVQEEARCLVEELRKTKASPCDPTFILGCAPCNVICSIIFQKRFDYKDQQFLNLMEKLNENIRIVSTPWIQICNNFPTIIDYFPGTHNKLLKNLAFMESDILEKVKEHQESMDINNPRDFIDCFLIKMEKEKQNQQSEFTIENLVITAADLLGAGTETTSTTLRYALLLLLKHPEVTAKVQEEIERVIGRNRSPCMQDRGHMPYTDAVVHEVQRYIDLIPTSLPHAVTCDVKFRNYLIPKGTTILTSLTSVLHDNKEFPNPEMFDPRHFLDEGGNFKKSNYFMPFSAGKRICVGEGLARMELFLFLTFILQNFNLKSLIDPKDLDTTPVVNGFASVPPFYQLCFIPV

As for `CN(C(=O)Cn1c(=O)oc2ccc(-c3ccccc3)cc21)c1cccnc1`, in series [1], the IC50 is above 1000 nM. Also, in [2], the solubility turned out to be 180 µg/mL (≈ 501 µM).

Regarding `COc1ccc(N(C)C(=O)Cn2c(=O)oc3ccc(-c4ccncc4)cc32)cc1`, in series [3], the Ki came to 17 nM. For the same compound, in [4], the inhibition is 2%. In series [5], the remaining at 0.5 h, 1 µM turned out to be 47%. Moreover, the solubility in [6] was below 1 µg/mL; in series [2], 130 µg/mL (≈ 334 µM).

The compound `CN(C(=O)Cn1c(=O)oc2ccc(-c3ccc(C(F)(F)F)cc3)cc21)c1cccnc1` had a Ki in [3] of 9.8 nM. Also, the inhibition in series [4] was 6%. Also, the remaining at 0.5 h, 1 µM in series [5] stood at 24%. Further, the solubility in series [6] and in [2] was below 1 µg/mL in each case.

Turning to `CN(C(=O)Cn1c(=O)oc2ccc(-c3ccc(OC(F)(F)F)cc3)cc21)c1cccnc1` [listing 1 of 2 here], the affinity in series [3], expressed as Ki, was 4.9 nM. For the same compound, the remaining at 0.5 h, 1 µM in series [5] worked out at 32%. For the same compound, the solubility is below 1 µg/mL in series [6], 4 µg/mL (≈ 9.02 µM) in [2] and 20 µg/mL (≈ 45.1 µM) in series [7]. In series [1], this compound yielded an IC50 of 700 nM.

Turning to `CN(C(=O)Cn1c(=O)oc2ccc(-c3cccnc3)cc21)c1ccccc1`, the solubility in series [6] came out at 5 µg/mL (≈ 13.9 µM).

Regarding `CN(C(=O)Cn1c(=O)oc2ccc(-c3cccnc3)cc21)c1ccc(OC(F)(F)F)cc1`, in series [3], affinity was put at a Ki of 26 nM. In addition, in series [4], the inhibition came to 0%. Also, the IC50 in series [1] was above 1000 nM.

`CN(C(=O)Cn1c(=O)oc2ccc(-c3ccncc3)cc21)c1ccc(C(F)(F)F)cc1` had a Ki in series [3] of 6.6 nM. Moreover, in series [4], the inhibition came out at 0%. Also, in series [5], the remaining at 0.5 h, 1 µM worked out at 35%. Moreover, the solubility is 3 µg/mL (≈ 7.02 µM) in series [6] and above 1000 µg/mL in [2]. The inhibition at 1 µM in series [8] stood at 73%.

In series [3], `COc1ccc(N(C)C(=O)Cn2c(=O)oc3ccc(-c4cccnc4)cc32)cc1` registered a Ki of 19 nM. Besides, the inhibition in series [4] was determined as 0%. Further, the remaining at 0.5 h, 1 µM in series [5] worked out at 9%.

In the case of `CN(C(=O)Cn1c(=O)oc2ccc(-c3ccccc3)cc21)c1ccccn1`, the solubility turned out to be 1 µg/mL (≈ 2.78 µM) in series [6] and 3 µg/mL (≈ 8.35 µM) in series [2].

In turn, `CCN(C(=O)Cn1c(=O)oc2ccc(-c3cccnc3)cc21)c1ccccc1` returned a Ki in series [3] of 4.4 nM. In series [4], the inhibition came out at 21%. In addition, the remaining at 0.5 h, 1 µM in [5] stood at 0%.

In series [2], `CN(C(=O)Cn1c(=O)oc2ccc(-c3ccccc3)cc21)c1ccccc1` registered a solubility of 1 µg/mL (≈ 2.79 µM).

In turn, `CN(C(=O)Cn1c(=O)oc2ccc(-c3ccncc3)cc21)c1ccc(OC(F)(F)F)cc1` yielded an inhibition constant Ki in series [3] of 23 nM.

On to `CN(C(=O)Cn1c(=O)oc2ccc(-c3ccc(C(F)(F)F)cc3)cc21)c1ccccc1`, for which the solubility in series [6] and in series [2] was below 1 µg/mL in each case.

On to `CN(C(=O)Cn1c(=O)oc2ccc(-c3ccc(OC(F)(F)F)cc3)cc21)c1cccnc1` [listing 2 of 2 here], for which, in series [9], the result was Active. In addition, the values for the inhibition in series [4] and in series [10] were 0% and 108%, respectively.

As to `CN(C(=O)Cn1c(=O)oc2ccc(-c3ccncc3)cc21)c1ccccc1`, the solubility in series [6] is 1 µg/mL (≈ 2.78 µM); in [2] it was 730 µg/mL (≈ 2030 µM).

Turning to `CN(C(=O)Cn1c(=O)oc2ccc(-c3ccc(OC(F)(F)F)cc3)cc21)c1ccccc1`, the solubility in [6] and in [2] was below 1 µg/mL in each case.

Regarding `CCN(C(=O)Cn1c(=O)oc2ccc(-c3ccncc3)cc21)c1ccccc1`, the Ki in [3] came out at 3 nM. Besides, in series [4], the inhibition is 5%. In addition, in [5], the remaining at 0.5 h, 1 µM is 24%. In addition, the values for the solubility in [6] and in series [2] were 2 µg/mL (≈ 5.36 µM) and 860 µg/mL (≈ 2300 µM), respectively. Besides, in [8], the inhibition at 1 µM was 71%.

For orientation: IC50 means the midpoint of a concentration-inhibition curve. What is called solubility is the dissolved amount per volume that the medium holds. Read a high solubility as a readily soluble substance. As usually defined, the Ki is a dissociation constant, usually derived from enzyme kinetics or from competition with a known ligand. Low readings indicate higher affinity, high ones lower affinity. The term inhibition denotes the drop in the measured response relative to a control, in per cent.
